Assay results taken from the M2OR odorant receptor database.

The molecules below were run against T1, OR1A2 (Homo sapiens) (UniProt Q9Y585). Conditions: stereoisomer not certain.
T1 sequence (whole entry): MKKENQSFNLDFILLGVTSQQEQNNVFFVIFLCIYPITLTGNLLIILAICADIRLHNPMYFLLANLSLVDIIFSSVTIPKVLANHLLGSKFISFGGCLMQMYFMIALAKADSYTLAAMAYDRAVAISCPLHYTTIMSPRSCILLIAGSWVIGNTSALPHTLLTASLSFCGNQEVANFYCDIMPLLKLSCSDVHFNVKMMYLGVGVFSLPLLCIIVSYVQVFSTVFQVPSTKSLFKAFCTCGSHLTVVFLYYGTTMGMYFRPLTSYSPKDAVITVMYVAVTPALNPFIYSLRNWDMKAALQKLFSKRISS
Summary of the method: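 Whether a receptor–molecule pair is responsive (active) rests on the original authors' judgment that its measured signal was statistically different from baseline. Pairs without that judgment are non-responsive (inactive). Sources used varied assay methods, commonly transient luciferase assays in mammalian cell lines.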
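Note: active if original authors judged signal statistically different from baseline.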

Odorant receptor agonist call, active:
CC(=O)C=CC1=C(C)CCCC1(C)C, C=C(C)C1CC=C(C)CC1 (stereo unspecified), C=CC(C)(O)CCC=C(C)CCC=C(C)C (stereo unspecified), CCCCCC=CCCC=O, CCCCCCCCO, C=CC(=O)CCCCC, CC(CC=O)CCCC(C)(C)O (stereo unspecified)

Odorant receptor agonist call, inactive:
CC1CCCCCCCCCCCCC(=O)C1 (stereo unspecified), CCCCCC=O, CCCCCC(=O)C(C)C(C)=O (stereo unspecified), O=C([O-])CCCCC(=O)[O-].[H+].[H+], CCCCCCC(=O)[O-].[H+], CCC=CCCC=CC=O, CCCCCCO, CC(CO)CS (stereo unspecified), CC=CC(=O)C1=C(C)C=CCC1(C)C, C=C(C)C1CC=C(C)C(OC(C)=O)C1 (stereo unspecified), C=CC(=O)CC, CC(C)C12CCC(C)(CC1)O2, CCc1nccnc1CC, CCCCCCCCCO, CCCCCCCC=CC=CC=O, CC(C)=CCCC(C)=CCCC(C)=CCO, COc1nccnc1C(C)C, CC=CC(=O)C1=C(C)CCCC1(C)C, CCC(S)C(C)CO (stereo unspecified), CSCCCO, COc1nccnc1CC(C)C, C1CCNC1, O=C([O-])CCC(=O)[O-].[H+].[H+], COC(C=C(C)CCC=C(C)C)OC, CC1(C)C2CC=C(C=O)C1C2 (stereo unspecified), CSCCC=O, Cc1nccnc1C, CCc1ncc(C)nc1CC, CN(C)C
